Most compounds without a hit are left out; they make up all but 4.2% or so of the library.
TAAR1 antag – human TAAR1 antagonism. Q96RJ0. inhibition, % at 3 µM. AID 624466. CHO RD-HGA16 TAAR1, Fluo-8 calcium fluorescence, antagonist. 1.5% of 360,000 active;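 active means inhibition above a per-plate cutoff, the mean inhibition of test compounds on that plate plus 3 SD, cut at about 49% in these data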
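Test system: CHO RD-HGA16 cells bearing hTAAR1 | Reagent: β-PEA, EC80 | Compound dosing: 3 µM, single point | Schedule: Dye loading 75 min at 37 °C, then 30 min room temperature | Signal: Calcium fluorescence with Fluo-8 | Evaluation: Percent inhibition of PEA-evoked calcium signal, max/basal emission ratio | Control set: DMSO-only wells and EC80 β-PEA-stimulated wells | Repeats: Singlicate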
CHO parental Ca – counter-screen: ATP calcium response change in parental CHO cells; parental CHO-K1, ATP-induced calcium, Fluo-8 fluorescence; AID 463079; 0.63% of 330,000 active; inhibition, % at 5.6 µM;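 active means inhibition above that plate's mean sample inhibition plus 3 SD, cut at about 26% in these data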
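Assay system – parental CHO cells · Reagent – ATP stimulus · Detection – intracellular calcium via Fluo-8 no-wash fluorescent dye · Evaluation – percent inhibition of ATP-evoked calcium rise, normalized to controls · Controls – ATP wells versus no-ATP DMSO wells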
TAAR1 agonist – agonists of human TAAR1 | Q96RJ0 | CHO RD-HGA16 TAAR1, Fluo-8 calcium fluorescence; vehicle wells 0%, saturating PEA agonist 100% | activation, % at 3 µM | 0.99% of 360,000 active | AID 624467;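 active means activation above the mean activation of all test compounds in the run plus 3 SD, cut at about 38% in these data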
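Assay system – CHO-derived RD-HGA16 cells with stable Gα16 and human TAAR1 · Compound dosing – one-point dosing at 3 µM (nominal) · Incubation – 17-24 h seeding, 75 min 37 °C dye, 30 min RT · Measured by – kinetic Fluo-8 calcium fluorescence · Control set – DMSO vehicle as 0%, PEA at EC100 as 100% · Repeats – single well for each compound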
OX1R antag-1 – antagonists of human orexin 1 receptor (OX1R); OX1R-expressing cells, FRET antagonist read-out; inhibition, % at 6.6 µM; 1.8% of 330,000 active; AID 485270; in the data active means inhibition mostly above about 38%, no sharp cut-off; inactive means mostly below about 40%
Target sequence (O43613 whole entry, looked up): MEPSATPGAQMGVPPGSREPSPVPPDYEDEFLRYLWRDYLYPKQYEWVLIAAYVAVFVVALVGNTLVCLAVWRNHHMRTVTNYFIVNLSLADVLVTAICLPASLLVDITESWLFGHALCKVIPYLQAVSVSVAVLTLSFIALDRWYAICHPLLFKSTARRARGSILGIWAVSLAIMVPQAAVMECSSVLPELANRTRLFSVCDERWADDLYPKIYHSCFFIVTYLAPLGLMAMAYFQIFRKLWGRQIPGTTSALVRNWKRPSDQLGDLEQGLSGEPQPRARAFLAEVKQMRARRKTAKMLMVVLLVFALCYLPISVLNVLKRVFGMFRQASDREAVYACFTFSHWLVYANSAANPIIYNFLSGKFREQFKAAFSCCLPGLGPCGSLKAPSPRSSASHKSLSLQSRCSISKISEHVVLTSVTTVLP
OX1R antag-2 – blocks the human orexin 1 receptor. inhibition, % at 5 µM. 0.43% of 330,000 active. O43613. CHO/OX1R cells, Fluo-8 calcium fluorescence, orexin A;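 active means inhibition above its plate's threshold, mean inhibition of all tested compounds on the plate plus 3 SD, cut at about 37% in these data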
GalR3 antag – blocks the human galanin receptor 3. 0.44% of 360,000 active. HEK293 GalR3-CNG cAMP membrane potential fluorescence; galR3 body fused to GalR1 C-terminus. inhibition, % at 3 µM. O60755;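 active means inhibition above the screen-wide average plus 3 SD, cut at about 13% in these data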;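 further: forskolin and galanin both at EC90 stimulate the cells; cAMP rise reported by CNG channel membrane potential dye signal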
Target sequence (O60755 1-299 limits assumed): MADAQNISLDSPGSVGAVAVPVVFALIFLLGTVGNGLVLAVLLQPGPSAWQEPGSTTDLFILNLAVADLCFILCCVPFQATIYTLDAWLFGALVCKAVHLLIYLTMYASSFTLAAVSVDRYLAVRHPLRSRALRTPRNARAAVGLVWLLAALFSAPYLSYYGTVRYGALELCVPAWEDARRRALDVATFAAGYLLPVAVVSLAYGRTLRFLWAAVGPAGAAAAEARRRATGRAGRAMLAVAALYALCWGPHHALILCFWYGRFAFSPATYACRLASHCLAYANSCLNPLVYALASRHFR
Of the large screens only hits and unclear results are named; the others gave an inactive call.

COc1cc2c(cc1OC)/C(=C/C(=O)c1ccccc1F)NCC2	none (no result: CHO parental Ca, OX1R antag-1, OX1R antag-2)
CCOC(=O)N(C)[C@H]1C[C@H]2c3[nH]c4ccccc4c3CCN2C[C@H]1[C@H](C)O	none (no result: CHO parental Ca, OX1R antag-1, OX1R antag-2)
Cc1nc(N2CCOCC2)c2c(C)c(C(=O)Nc3ccc(F)cc3Cl)sc2n1	GalR3 antag 13.5
COc1ccc(C2=NS(=O)(=O)N(C)C(C(=O)N3CCC(C)CC3)=C2)cc1	none (no result: GalR3 antag)
Cc1nn(C(C)(C)C)c(NC(=O)c2ccccc2)c1C#N	none
CC(C)N(Cc1ccccc1)C(=O)C1CCCN(c2ncnc3c2nc2n3CCCCC2)C1 (stereo unspecified)	none
O=C(Oc1ccc2ccccc2c1)c1ccco1	none
c1ccc(-c2nc(-c3ccc(-c4ccon4)s3)no2)cc1	none
COC(=O)/C(=C(O)\C=C\c1ccccc1[N+](=O)[O-])c1nc2ccccc2[nH]1	OX1R antag-1 55.6
COn1c(-c2ccccc2)nc2ccc(Cl)cc21	none
O=C(Nc1cccc([N+](=O)[O-])c1)c1ccncc1	OX1R antag-1 66
O=C(Nc1cccc(C(F)(F)F)c1)c1cc(Br)cc2c1OCC2	none
OC(c1ccccc1)(c1ccccc1)C1CCN(CCCOc2cccc(C(F)(F)F)c2)CC1	none (no result: CHO parental Ca, OX1R antag-1, OX1R antag-2)
Cc1cc(C)c(C)c(C(=O)CSc2nnc(-c3ccc4[nH]c(C)c(C)c4c3)o2)c1C	TAAR1 antag 69.4
COc1ccc(/C=C/C(=O)NCC(=O)N/N=C(\C)Cc2ccccc2)cc1	none
Cc1ccc2nc(C(C)O)[nH]c2c1 (stereo unspecified)	CHO parental Ca 45
COc1cccc(NC(=O)CN(C)C(=O)c2cc(C)oc2C)c1	none
Oc1ccc(Oc2ccc3c(C(F)(F)F)cc(C(F)(F)F)nc3n2)cc1	CHO parental Ca 48.5
CCCCCn1c(SCC2CCCO2)nc2cc(C(=O)N3CCC(C(N)=O)CC3)ccc2c1=O (stereo unspecified)	none
O=C(Nc1cccnc1)c1ccc([N+](=O)[O-])cc1Cl	OX1R antag-1 56
Cc1nc(N2CCN(c3ccccn3)CC2)c2c(C)c(C(=O)Nc3ccccc3F)sc2n1	none
Cc1nc(NCCc2ccccc2)c2oc3ccccc3c2n1	CHO parental Ca 46, OX1R antag-1 37
COCCNc1nnc(SCC(=O)NNC(=O)c2ccc([N+](=O)[O-])cc2)s1	OX1R antag-1 58.8
Nc1cc2c3c(cccc3c1)C(=O)N(CCN1CCCC1)C2=O	OX1R antag-1 42.8
CCOc1ccc(S(=O)(=O)NCc2ccccn2)cc1	none
Cc1ccccc1OCC(=O)N/N=C/C=C/c1ccccc1	none
C[C@@H]1CN(C(=O)OC(C)(C)C)CCN1c1ccc(Br)c(C#N)c1	none (no result: CHO parental Ca, OX1R antag-1, OX1R antag-2)
CC(C)COc1ccc(/C(=N/O)c2ccccc2)cc1	CHO parental Ca 33
COC(=O)[C@]12CCCCC=C1N(CCc1ccc(OC)c(OC)c1)C(=O)[C@H](CC(=O)N1CCC(c3ccccc3)CC1)C2	TAAR1 antag 67 (no result: CHO parental Ca, OX1R antag-1, OX1R antag-2)
CN(CC(=O)Nc1ccccc1N1CCOCC1)S(=O)(=O)c1ccc(F)cc1	none
O=C(Cn1c(=S)[nH]c2ccccc2c1=O)NCCc1ccccc1	TAAR1 agonist 38
Cc1cccc(NC(=S)N(C)C)c1C	none
COc1ccc(NCc2cc3ccccc3[nH]c2=O)cc1	none
COc1ccc(-c2sc3cc(OC)c(OC)cc3c2-c2ccc(O)cc2)cc1	OX1R antag-1 38.3
CC(=O)NC(CSC(CC(=O)c1ccco1)c1ccc(C)cc1)C(=O)O (stereo unspecified)	none
O=C(NCCc1c[nH]c2ccccc12)c1c(Cl)nc2sccn12	TAAR1 agonist 39
COc1ccccc1N1CCN(C(=O)CN2C(=O)c3cccc4cccc(c34)C2=O)CC1	none
Cn1c(N)c(-c2ccccc2)c2ccc([N+](=O)[O-])cc2c1=O	CHO parental Ca 42.6, OX1R antag-2 53.1
Cc1ccc2c(c1)C(=NC1CCCCC1)c1cc3ccccc3nc1-2	OX1R antag-1 75
Cc1ccccc1-n1nc2c(c1NC(=O)c1cc3ccccc3oc1=O)CS(=O)(=O)C2	none
COc1cccc(/C=N/NC(=O)C(=O)NCc2ccco2)c1O	OX1R antag-1 41.1
COc1cc2c(cc1OC)/C(=C/C(=O)c1ccc(F)cc1)NCC2	GalR3 antag 15
N#CC1=C(c2ccccc2)/C(=C/c2ccccc2)OC1=O	TAAR1 antag 57.5
COc1ccccc1N1CCN(C(=O)CN(c2ccc(C)c(C)c2)S(C)(=O)=O)CC1	none
Cc1c(NC(=O)/C=C/c2cn(-c3ccccc3)nc2-c2ccccc2)c(=O)n(-c2ccccc2)n1C	TAAR1 antag 52
NC(=O)CC1NC(=O)c2cc([N+](=O)[O-])cc(I)c2OCCC(C(N)=O)NC(=O)[C@@H]2CCCN2C1=O (stereo partly specified)	OX1R antag-1 61
COc1ccc(S(=O)(=O)/N=C2\C=C(Nc3ccc(O)cc3)C(=O)c3ccccc32)cc1	TAAR1 antag 51.2
CCN(CC)c1ccc(/C=N/NC(=O)Nc2ccccc2)cc1	none
O=C(COc1ccc(Br)cc1)Nc1nnc(-c2cccnc2)s1	none
O=C(CSc1nnc(-c2cccs2)n1-c1ccccc1)NCc1ccc2c(c1)OCO2	OX1R antag-1 62.0
COCCCNc1c2c3c(cccc3[nH]c1=O)C(=O)c1ccccc1-2	TAAR1 antag 79, CHO parental Ca 89, TAAR1 agonist 218, OX1R antag-1 56, OX1R antag-2 95
CCOC(=O)c1ccccc1NC(=O)c1cc(S(=O)(=O)N2CCOCC2)ccc1F	GalR3 antag 13
COCc1cn(CC(=O)c2sc(NC(=O)C(C)(C)C)nc2C)nn1	none (no result: CHO parental Ca, OX1R antag-1, OX1R antag-2)
CCc1ccc(OCCCC(=O)Nc2ccc(N3CCCCC3)cc2)cc1	none
CCOc1cc(NCc2ccccc2)c2ncn(C(C)C)c2c1	TAAR1 agonist 44
CC(C)COC(=O)C(C#N)c1nc2ccccc2nc1N1CCN(Cc2ccccc2)CC1 (stereo unspecified)	none
COc1cc(/C=C2\SC(=Nc3ccccc3)NC2=O)cc(Cl)c1O	TAAR1 antag 62, CHO parental Ca 39, TAAR1 agonist 75, OX1R antag-1 49, OX1R antag-2 61
COc1cccc(N2CCN(CC(=O)Nc3ccccc3C(=O)NCCc3ccccc3)CC2)c1	TAAR1 antag 53
Cc1c(C(=O)OCC(=O)Nc2cccc(S(N)(=O)=O)c2)oc2c1ccc1ccccc12	OX1R antag-1 48.3
O=C(c1cccc([N+](=O)[O-])c1)c1ccc2c(c1)C(=O)NC2=O	OX1R antag-1 54
O=C(CCC(=O)Nc1ccccc1)NNC(=O)CCc1ccccc1	none
CCCCN(Cc1ccco1)C(=O)C1CCCN(c2ncnc3c2nc2n3CCCCC2)C1 (stereo unspecified)	OX1R antag-1 39.7
COc1ccc(OC)c2c1C(=O)C(Cl)=C(Cl)C2=O	TAAR1 antag 70.9, CHO parental Ca 74.6, OX1R antag-1 104.2, OX1R antag-2 68.8
Nn1cnnc1N/N=C/c1ccccc1C(F)(F)F	none
